Source: PubChem (Johns Hopkins Ion Channel Center)
MrgX1 antag = antagonists of human MrgX1 receptor, primary screen, HEK293 cells, Fluo-4 calcium flux; B-score at 10 µM; BAM8-22 antagonism; stronger effect = lower value; Mas-related G-protein coupled receptor member X1 (Homo sapiens), Q96LB2; 310,000 tested, 1.3% active; AID 588676, 2011;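 active means calcium-response B-score plate-corrected more than 3 library SD below zero, starting fluorescence within 5 deviations, no agonist response on first addition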;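 further: peak minus trough fluorescence over baseline after final BAM8-22 challenge near maximal dose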
Target sequence (Q96LB2 whole entry, looked up): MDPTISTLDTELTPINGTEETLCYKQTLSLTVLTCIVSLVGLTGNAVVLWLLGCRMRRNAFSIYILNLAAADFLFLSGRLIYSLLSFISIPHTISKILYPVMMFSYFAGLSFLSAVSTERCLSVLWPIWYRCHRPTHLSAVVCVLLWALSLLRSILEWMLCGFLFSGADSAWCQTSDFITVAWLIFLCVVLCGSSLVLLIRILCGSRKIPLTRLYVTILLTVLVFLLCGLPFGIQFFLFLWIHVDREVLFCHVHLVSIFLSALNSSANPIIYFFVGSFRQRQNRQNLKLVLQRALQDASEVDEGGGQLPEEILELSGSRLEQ
RGS4 act = RGS4 potentiators or activators, primary screen, cell-based, HEK293 M3R inducible RGS4, calcium flux; carbachol calcium flux Fluo4; stronger effect = lower value; B-score at 10 µM; 310,000 tested, 0.92% active;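 active means B-score of the integrated calcium signal more than 4 SD below the library mean, with starting fluorescence not abnormally high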;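 further: negative B-score means reduced calcium response which marks RGS4 activation or potentiation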
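Material: Inducible-RGS4 HEK293 cells carrying M3 receptor; also added: carbachol at ECmax as muscarinic agonist stimulus; incubation: compound preincubation 20 min at room temperature before agonist; signal: Fluo4-AM (2 µM) calcium-flux fluorescence, kinetic read; measure: integrated calcium ratio converted to B score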
RGS4 inh = RGS4 inhibitors, primary screen, cell-based, HEK293 M3R inducible RGS4, calcium flux; Regulator of G-protein signaling 4 (Homo sapiens), P49798; 310,000 tested, 0.45% active; B-score at 10 µM; Fluo-4 calcium flux; stronger effect = higher value; triggered by carbachol at its EC20;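 active means B-score, a plate-corrected calcium signal, over three deviations above library mean, with baseline fluorescence within five deviations of library mean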;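 further: RGS4 expression induced by doxycycline in cells with stable M3 receptor; B-score is computed from the integrated fluorescence ratio over baseline after carbachol; higher B-score means a larger calcium signal and so more RGS4 inhibition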
Target sequence (P49798 whole entry, looked up): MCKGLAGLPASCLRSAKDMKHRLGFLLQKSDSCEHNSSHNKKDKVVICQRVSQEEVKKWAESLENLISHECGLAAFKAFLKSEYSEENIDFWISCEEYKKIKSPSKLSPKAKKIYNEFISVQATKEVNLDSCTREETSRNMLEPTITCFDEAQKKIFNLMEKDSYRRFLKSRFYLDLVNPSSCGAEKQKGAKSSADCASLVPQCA
MrgX1 PAM = positive allosteric modulators of MrgX1, primary screen, HEK293 cells, Fluo-4 calcium flux. Mas-related G-protein coupled receptor member X1 (Homo sapiens), Q96LB2. FDSS; stronger effect = higher value. B-score at 10 µM. 310,000 tested, 0.63% active;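 active means plate-corrected calcium response at least 3 library SD above typical, normal starting fluorescence, not activating the receptor alone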;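 further: compound read alongside a low EC10 to EC30 dose of BAM8-22 agonist; peak minus trough fluorescence over baseline measured at the second addition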
MrgX1 ag = agonists of human MrgX1 receptor, primary screen, HEK293 cells, Fluo-4 calcium flux; 310,000 tested, 0.44% active; AID 588627, 2011; B-score at 10 µM; Mas-related G-protein coupled receptor member X1 (Homo sapiens), Q96LB2; Fluo-4 calcium fluorescence, agonist mode; stronger effect = higher value;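 active means calcium response B-score plate-corrected fluorescence ratio at least 3 library SD, with starting fluorescence B-score inside 5 SD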
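Material – MrgX1-expressing HEK293 cells · Input – 15,000 cells seeded per well · Dosing – compound as first of three additions · Times – overnight seeding, then 1 h dark dye loading · Measured by – kinetic Fluo-4 NW fluorescence of intracellular calcium · Read-out – B-scored fluorescence response ratio · Benchmarks – positive and negative control wells on each plate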
Large screens that a line does not name were inactive. In the library only some 3.5% were active in any assay of this set; here they are far more common.

CC(=O)Nc1ccc(S(=O)(=O)N(C)CC(=O)OC(C)C(=O)N(C)C2CCCCC2)cc1 (configuration not stated)	none
CN1CCC(=C(c2ccccc2)c2ccc(Br)cc2)CC1	RGS4 act -7.68
CCCc1cc(=O)oc2cc(C)cc(O)c12	MrgX1 ag 35
FC(F)(F)c1nnc2c(Sc3ccccc3)nc3ccc(Cl)cc3n12	none
Fc1cccc(Cc2noc(CN3CCCN(C4Cc5ccccc5C4)CC3)n2)c1	RGS4 act -7.5
COc1ccc(CCC(=O)NCC(c2ccco2)N2CCc3ccccc32)cc1 (configuration not stated)	none
CC(CNC(=O)c1ccc(C#N)cc1)NC(=O)c1ccc(C#N)cc1 (configuration not stated)	none
CCn1c(C)nc2cc(C(=O)NNC(=O)Nc3cccc(Cl)c3)ccc21	MrgX1 antag -6.3
CN(C)CC/C=C1/c2ccccc2Sc2c(O)cc(Cl)cc21	RGS4 act -7.34
COc1ccc(N(CC(=O)Nc2cc(C)ccc2C)S(=O)(=O)c2c(C)[nH]c(=O)[nH]c2=O)cc1	none
COc1ccc(CC(=O)Nc2cccc(-c3nnc(-c4ccc(C)cc4)o3)c2)cc1OC	RGS4 act -10.1
CCOC(=O)c1c(NC(=O)COC(=O)c2ncc(Cl)c(Cl)c2Cl)sc(C(=O)N(C)C)c1C	none
COc1ccc(-c2noc3c2-c2nc(-c4ccc(C)cc4)sc2CC3)cc1	MrgX1 antag -4.6
CCCCCCCCC[n+]1cccc2c3ccccc3ccc21	RGS4 act -8.59
CCCc1nc2ccccc2c(=O)n1NC(=O)c1c(O)c2ccccc2n(C)c1=O	MrgX1 PAM 10
COc1c2c(cc3oc(=O)c4c5ccc(O)cc5oc4c13)OC(C)(C)CC2	none
Cc1ccc(-c2nnc(N3CCN(C(=O)COc4cccc(C)c4)CC3)c3ccccc23)cc1	RGS4 act -7.28
C=CCn1c(=O)/c(=C/c2ccc(Cl)cc2)s/c1=C(/C#N)c1nnc2n1CCCCC2	none
COc1ccc(CN2CCN(Cc3ccccc3F)CC2)cc1OC	none
Cc1ccc(C)c(N2CCN(C(=O)c3ccc(CS(=O)Cc4ccc(Cl)cc4)o3)CC2)c1 (configuration not stated)	RGS4 act -8.5
COc1ccc(CNC(=O)CCC(=O)Nc2cccnc2)cc1	none
COc1cccc(NC(=S)N(CCC(C)C)C2CCN(C(C)=O)CC2)c1	none
Nc1cc(Cl)ccc1Oc1ccc2ccccc2c1	none
CCN(CC)CCOC(=O)c1ccc(NC(=O)c2ccc(Cl)c(S(=O)(=O)N3CCCCCC3)c2)cc1	MrgX1 antag -6.8
O=C(/C=C/c1ccc(Cl)cc1)c1cccnc1	none
N#C/C(=C\c1ccc[nH]1)C(=O)NCC1CCCO1 (configuration not stated)	MrgX1 PAM 7.83
CN1/C(=C\C=C(/C#N)C(=O)Nc2ccc(Cl)cc2)C(C)(C)c2ccccc21	none
CC(=O)NC(=S)Nc1ccc(S(=O)(=O)N(C)Cc2ccccc2)cc1	none
O=C(Nc1ccc2c(c1)CCC2)C1CCN(c2c3c(nc4ncnn24)CCC3)CC1	none
O=C(CCNS(=O)(=O)c1ccccc1)N1CCCCCC1	RGS4 act -7.1
Cc1ccc(Cl)cc1N1CCN(c2cccc[n+]2C)CC1	RGS4 act -7.3
Cc1ccn2c(=O)nc(SCC(=O)Nc3cc(C)on3)nc2c1	none
CC(C)CN(C(=O)/C=C/c1nc2ccccc2s1)C1CCS(=O)(=O)C1 (configuration not stated)	none
C#CCOCCOCCOCCNc1nc(N2CCN(C(=O)CCCCCCCCCCNC(=O)[C@H](CCCCN)n3cc(C)nn3)CC2)nc(N2CCN(C(=O)CCCCCCCCCCNC(=O)[C@H](CCCN=C(N)N)n3cc(C[C@@H](C)CC)nn3)CC2)n1	MrgX1 ag 104 (no result: RGS4 act, RGS4 inh)
CCOC(=O)c1c(NC(=O)CSc2c[nH]c3ccccc23)sc2c1CCC2	RGS4 act -7.1
COc1cc(/C=N/NC(=O)c2cc(-c3c(C)nn(-c4ccccc4)c3C)n[nH]2)ccc1O	none
CC1=C(C(=O)Nc2cc(C(=O)N3CCN(c4cccc(C)c4)C(C)C3)ccc2C)SCCO1 (configuration not stated)	none
O=C(NCc1nnc(SCC(=O)N2CCCC2)o1)c1cccc(C(F)(F)F)c1	none
CCOC(=O)N1CCN(S(=O)(=O)c2ccc(C(=O)NNc3nc4c(C)cccc4s3)cc2)CC1	none
Cc1ccc2nc(-c3ccccc3)cc(C(=O)N(C)CC(=O)Nc3ccccc3Br)c2c1	RGS4 act -9.2
CC(=O)NNC(=S)NC(=O)C(c1ccccc1)c1ccccc1	MrgX1 ag 34.6
O=S(=O)(Nc1ccc2c(c1)nc1n2CCN(Cc2ccccc2)C1)c1ccccc1	none
CC1(C)CC(=O)C(N=Nc2cc(S(=O)(=O)N3CCOCC3)ccc2Cl)=C(O)C1	none
CCOC(=O)c1c(NC(=S)Nc2ccccc2)sc2c1CCN(CCc1ccccc1)C2	MrgX1 antag -5 (no result: RGS4 act, RGS4 inh)
COc1ccc(CC(=O)NNS(=O)(=O)c2ccccc2)cc1OC	MrgX1 antag -8
CCOC(=O)Nc1ccc2c(c1)N(C(=O)N1CCN(C)CC1)c1ccccc1S2	RGS4 act -7.3
N/C(CSc1ncccc1C(F)(F)F)=N\O	none
CCOC(=O)C1CCN(Cc2cccc(OCc3ccccc3)c2)CC1	none
O=C(c1ccc(CS(=O)Cc2ccc(Cl)cc2)o1)N1CCN(c2ccccc2F)CC1 (configuration not stated)	none
CCOC(=O)c1[nH]c2ccc(Br)cc2c1NC(=O)CCN1CCCC(C)C1 (configuration not stated)	RGS4 act -8.6
C=CCOc1ccccc1CNCCCN1CCOCC1	MrgX1 antag -7.3
CCc1nc2ccccc2c(=O)n1NC(=O)c1c(O)c2ccccc2n(CC)c1=O	MrgX1 PAM 12
COc1cccc(C(=O)Nc2ccc(NC(C)=O)cc2)c1	none
Cc1ccc(Cn2nc(C)c(NC(=O)CCCn3nc(C)c([N+](=O)[O-])c3C)c2C)cc1	none
CCCCCCCCCCOC(=O)Cn1c(COc2cccc(C)c2)[n+](C)c2ccccc21	MrgX1 antag -5.9, RGS4 act -8.5
O=C(Nc1nc(-c2ccc(F)c(F)c2)cs1)c1cc([N+](=O)[O-])ccc1N1CCOCC1	none
